Data: publication PMC4409786 (Cancer discovery, 2014)
Counter-ions that a name gives are not always drawn.

What was measured:
PC-3^TMPRSS2 cells = experiment: Matrigel invasion assay, HGF-promoted; type: cell-based; details: PC-3^TMPRSS2, p<0.01
In short: (§1)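 TMPRSS2 coding sequence is cloned and transfected into DU145 or PC3 cells, and stable lines are selected with antibiotic; vector-transfected cells are the controls. Invasion through Matrigel is measured with a commercial 96-well invasion kit, under standard culture (serum) conditions or with added HGF, alongside serum-free medium.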

HepG2 cells = experiment: In vitro cell toxicity, HepG2; type: cell-based; details: HepG2, 48-hour, 0μM to 250μM
matriptase = target: T1, matriptase (Homo sapiens, UniProt Q9Y5Y6); experiment: Matriptase protease inhibition with optimal peptide substrate; type: biochemical
T1 sequence (Q9Y5Y6 1-855): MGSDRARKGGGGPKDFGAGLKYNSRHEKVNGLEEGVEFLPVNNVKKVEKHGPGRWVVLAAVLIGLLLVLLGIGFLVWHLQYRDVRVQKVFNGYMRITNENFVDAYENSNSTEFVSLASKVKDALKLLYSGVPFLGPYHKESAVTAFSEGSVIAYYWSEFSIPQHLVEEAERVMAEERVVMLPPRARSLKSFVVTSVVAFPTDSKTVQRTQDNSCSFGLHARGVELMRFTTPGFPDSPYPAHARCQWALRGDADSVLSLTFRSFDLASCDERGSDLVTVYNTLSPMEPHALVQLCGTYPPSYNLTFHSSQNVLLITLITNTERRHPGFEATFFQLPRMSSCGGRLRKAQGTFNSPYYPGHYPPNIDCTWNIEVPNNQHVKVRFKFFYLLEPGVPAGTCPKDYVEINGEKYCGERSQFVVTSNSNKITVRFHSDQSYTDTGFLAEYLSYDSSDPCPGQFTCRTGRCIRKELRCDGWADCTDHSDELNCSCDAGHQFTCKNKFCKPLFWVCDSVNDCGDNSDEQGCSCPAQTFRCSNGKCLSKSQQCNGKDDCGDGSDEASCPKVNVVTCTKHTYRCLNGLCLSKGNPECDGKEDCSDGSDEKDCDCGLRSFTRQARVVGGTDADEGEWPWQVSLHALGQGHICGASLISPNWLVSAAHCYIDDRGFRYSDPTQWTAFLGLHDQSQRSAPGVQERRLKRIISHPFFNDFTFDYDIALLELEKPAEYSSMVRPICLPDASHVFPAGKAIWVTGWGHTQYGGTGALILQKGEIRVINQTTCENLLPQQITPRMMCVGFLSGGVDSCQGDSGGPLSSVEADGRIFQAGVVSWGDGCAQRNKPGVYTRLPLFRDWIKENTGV
In short: (§2)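 Each enzyme is assayed with its optimal peptide substrate, and substrate concentrations are determined after 30 minutes.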

PC3 cells = experiment: In vitro cell toxicity, PC3; type: cell-based; details: PC3, 48-hour, 0μM to 250μM
trypsin = experiment: Trypsin inhibition; type: biochemical; details: read-out: IC50 for trypsin
thrombin = thrombin (Homo sapiens, UniProt P00734); experiment: Thrombin inhibition; type: biochemical
hepsin = hepsin (Homo sapiens, UniProt P05981); experiment: Hepsin protease inhibition with optimal peptide substrate; type: biochemical
In short: as §2

TRAMP mice = experiment: In vivo treatment of TRAMP mice: primary tumor and spontaneous metastasis; design: species or system mouse; details: 30mg/kg intraperitoneal three times per week, p=0.04 versus vehicle
DU145 cells [1] = experiment: In vitro cell toxicity, DU145; type: cell-based; details: DU145, 48-hour, 0μM to 250μM
LNCaP cells [2] = experiment: HGF-induced invasion assay; type: cell-based; details: natively express TMPRSS2, p<0.01
In short: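 Invasion through basement-membrane matrix, measured with a commercial 96-well invasion kit. LNCaP cells are exposed to exogenous paracrine-acting HGF and compared with serum-free medium.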

LNCaP cells [3] = experiment: In vitro cell toxicity, LNCaP; type: cell-based; details: 48-hour, 0μM to 250μM
DU145^TMPRSS2 cells = experiment: Matrigel invasion assay, HGF-promoted; type: cell-based; details: DU145^TMPRSS2, p<0.01
In short: as §1

C4-2B cells = experiment: HGF-induced invasion assay; type: cell-based; details: natively express TMPRSS2, p<0.01
DU145 cells [4] = experiment: DU145 invasion with prostate fibroblast conditioned medium and TMPRSS2; type: cell-based
prostate bone metastasis = details: human clinical trials ref 42; cited from earlier work

Chain of hepsin (P05981 whole entry): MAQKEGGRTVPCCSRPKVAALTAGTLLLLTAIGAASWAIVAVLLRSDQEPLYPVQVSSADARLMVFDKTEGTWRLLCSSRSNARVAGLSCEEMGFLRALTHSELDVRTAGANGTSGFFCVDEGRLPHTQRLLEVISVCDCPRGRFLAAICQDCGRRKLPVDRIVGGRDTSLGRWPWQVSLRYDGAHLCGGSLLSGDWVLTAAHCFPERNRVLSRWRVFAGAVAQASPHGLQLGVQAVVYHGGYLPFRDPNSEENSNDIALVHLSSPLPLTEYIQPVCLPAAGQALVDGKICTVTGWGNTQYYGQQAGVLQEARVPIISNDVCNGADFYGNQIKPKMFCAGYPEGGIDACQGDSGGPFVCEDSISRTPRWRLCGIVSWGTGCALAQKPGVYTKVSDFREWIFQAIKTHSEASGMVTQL

SMILES: CN(Cc1cc(Br)cc(Br)c1N)C1CCCCC1 [BHH, bromhexine hydrochloride]
- migration and invasion phenotypes promoted by HGF (PC-3^TMPRSS2 cells): significantly reduced
- toxicity (HepG2 cells): No significant toxicity
- IC50 (matriptase): 58 µM
- toxicity (PC3 cells): No significant toxicity
- IC50 (trypsin): > 100 µM
- IC50 (thrombin): > 100 µM
- IC50 (hepsin): 35 µM
- incidence of distant metastasis to lung and liver sites (TRAMP mice): 20%
- toxicity (DU145 cells [1]): No significant toxicity
- HGF-induced invasion (LNCaP cells [2]): significantly attenuated
- toxicity (LNCaP cells [3]): No significant toxicity
- migration and invasion phenotypes promoted by HGF (DU145^TMPRSS2 cells): significantly reduced
- HGF-induced invasion (C4-2B cells): significantly attenuated

SMILES: Cc1[nH]c(/C=C2\C(=O)Nc3ccc(S(=O)(=O)N(C)c4cccc(Cl)c4)cc32)c(C)c1C(=O)N1CCN(C)CC1 [SU11274]
- increase of cellular invasion by fibroblast conditioned medium and TMPRSS2 (DU145 cells [4]): abolished

SMILES: COc1cc2nccc(Oc3ccc(NC(=O)C4(C(=O)Nc5ccc(F)cc5)CC4)cc3)c2cc1OC [cabozantinib]
- prostate bone metastasis response (prostate bone metastasis): Striking regressions
